IDH1 R132H inh: inhibitors of IDH1 R132H reductase, primary screen, biochemical, plate reader, single point. Isocitrate dehydrogenase [NADP] cytoplasmic (Homo sapiens), O75874. diaphorase/resazurin fluorescence, 60 min. inhibition, % at 10 µM. 0.18% of 70,000 active. AID 624101, 2012; in the data active = inhibition above about 34%; inconclusive = no clear call, values can overlap the other calls; inactive = below about 11%;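 note: 0% = DMSO and 100% = no enzyme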
Target sequence (O75874 whole entry R132H): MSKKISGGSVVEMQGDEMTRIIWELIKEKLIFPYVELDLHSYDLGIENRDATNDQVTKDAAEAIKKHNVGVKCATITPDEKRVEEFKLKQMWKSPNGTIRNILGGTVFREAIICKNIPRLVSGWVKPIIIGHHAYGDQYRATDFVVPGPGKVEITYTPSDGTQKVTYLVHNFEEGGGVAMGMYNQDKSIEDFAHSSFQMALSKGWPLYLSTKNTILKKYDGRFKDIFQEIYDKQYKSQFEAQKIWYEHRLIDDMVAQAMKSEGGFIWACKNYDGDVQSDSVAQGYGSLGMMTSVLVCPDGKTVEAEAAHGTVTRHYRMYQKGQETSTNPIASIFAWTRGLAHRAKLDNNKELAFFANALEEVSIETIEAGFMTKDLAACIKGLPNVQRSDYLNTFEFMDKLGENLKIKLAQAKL
GASC1 inh: inhibitors of GASC-1 (KDM4C) histone demethylase, primary screen, biochemical, single concentration HTS; Lysine-specific demethylase 4C (Homo sapiens), Q9H3R0; GST-KDM4C 2-372, H3K9me3 peptide, LANCE TR-FRET; inhibition, % at 12.5 µM; 0.15% of 96,000 active; AID 720574, 2013;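 active = mean replicate inhibition above about 25%, with at least 55% of replicates also reaching it, limit read from the data, passing the limit was not always enough; inconclusive = only one of those two conditions met; inactive = neither condition met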
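Test system: N-terminal GST-fused human GASC-1 (KDM4C) fragment, residues 2-372; quantity: GASC-1 enzyme at 10 nM final in reaction; dosing: single dose; schedule: 30 min demethylation and 1 h detection at room temperature; signal: LANCE TR-FRET, excitation 340 nm, emissions 618 and 671 nm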
Pf Dd2 inh: P. falciparum Dd2 growth inhibitors, primary screen, SYBR Green fluorescence, single dose replicates | 72 h; stronger effect = lower value | 2.3% of 94,000 active | AID 1159554, 2015 | activity change, % at 10 µM; in the data active = activity change below about -80%; inconclusive = no clear call, values can overlap the other calls
T cruzi growth-1: T. cruzi intracellular proliferation inhibitors, primary screen, cell-based, beta-gal Tulahuen parasites, NIH3T3 host, luminescence; T. cruzi beta-gal in NIH3T3, GalScreen luminescence, 90 h; inhibition, % at 8.34 µM; 5.9% of 77,000 active; AID 624255, 2012;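 active = mean inhibition above about 93%, with at least 55% of replicates each passing it, limit read from the data, passing the limit was not always enough; inconclusive = only one of those two conditions holds; inactive = neither condition holds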
T cruzi growth-2: T. cruzi intracellular proliferation inhibitors, confirmation, cell-based, NIH3T3 host, beta-gal parasite, luminescence, cherry-pick; 72% of 5,600 active; T. cruzi beta-gal in NIH3T3, GalScreen luminescence, 90 h; inhibition, % at 8.35 µM; shares compounds with T cruzi growth-1;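 active = mean replicate inhibition above about 95% and at least 55% of replicates individually reaching it, limit read from the data; inconclusive = only one of the two criteria is met; inactive = neither criterion is met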
T cruzi growth-3: inhibitors of intracellular T. cruzi replication, confirmation, NIH3T3 host cells, beta-gal parasites, cherry-pick, set 2. shares compounds with T cruzi growth-1. inhibition, % at 2.09 µM. T. cruzi beta-gal in NIH3T3, GalScreen luminescence, 90 h. 21% of 5,600 active;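 active = mean inhibition above about 95%, with at least 55% of replicates also reaching it, limit read from the data; inconclusive = meets just one of the two conditions; inactive = meets neither condition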;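 note: plate controls were neutral control median for no effect and positive control median for full effect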
3T3 cytotox: cytotoxicity in mouse NIH/3T3 fibroblasts, confirmation, cytotoxicity control for T. cruzi proliferation inhibitor project, cell-based, cherry-pick, single point. shares compounds with T cruzi growth-1. NIH/3T3 viability, CellTiter-Glo ATP luminescence, 90 h. cytotoxicity (signal decrease), % at 8.35 µM. 14% of 5,600 active;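 active = mean signal decrease across replicates above about 35% based on untreated-well scatter, with enough replicates individually passing, limit read from the data; inconclusive = no rule stated though some were filed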;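 note: 0% = median of neutral control wells and 100% = median of positive control wells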
3T3 cytotox 2: NIH/3T3 fibroblast cytotoxicity, confirmation, cytotoxicity control, cell-based, cherry-pick, single point, set 2; shares compounds with T cruzi growth-1; NIH/3T3 viability, CellTiter-Glo ATP luminescence, 90 h; inhibition, % at 24.9 µM; 56% of 5,600 active; AID 651744, 2012;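 active = mean loss of cell viability signal at or above a set limit, and enough replicates individually reaching it; inconclusive = meets only the mean limit or only the replicate share; inactive = meets neither condition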;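 note: 0% = median of neutral control wells and 100% = median of positive control wells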
Numbers without * were called inactive; ? = inconclusive; . = not tested or not shown; ! = repeats disagree. Rows were chosen to be rich in hits. Some 5.8% of all compounds tested hit in one or more screens of this group.

SMILES | IDH1 R132H inh | GASC1 inh | Pf Dd2 inh | T cruzi growth-1 | T cruzi growth-2 | T cruzi growth-3 | 3T3 cytotox | 3T3 cytotox 2
CCc1cnc(N2[C@@H](C#N)[C@H](c3ccc(C#Cc4ccccc4F)cc3)[C@@H]2CO)s1 | . | -1.3 | -44.3 | 110.1* | 105.1* | 94.3 | 10.7 | 1.6
COC(=O)c1cc(O)cc(OC)c1Oc1cc(C)cc(O)c1C(=O)OC | -0.3 | . | . | . | . | . | . | .
C[C@@H]1CCCCO[C@H](CN(C)S(=O)(=O)c2ccc(Cl)cc2)[C@@H](C)CN([C@@H](C)CO)C(=O)c2cc(NC(=O)Cc3ccccc3)ccc2O1 | -0.6 | -1.9 | -68.1 | 105.2* | 104.8* | 87.0 | -15.8 | 46.4*
C[C@@H]1CN([C@H](C)CO)S(=O)(=O)c2ccc(/C=C/c3ccccc3)cc2O[C@H]1CN(C)C(=O)Nc1cccc(F)c1 | -0.3 | -1.7 | -61.0 | 123.1* | 95.6* | 99.4* | 73.0* | 102.3*
O=C(NCCCN1CCOCC1)c1cnn2c(C(F)(F)F)cc(-c3ccccc3)nc12 | 0.4 | . | . | . | . | . | . | .
O=C(c1cccc(F)c1)N1CCCCN2[C@H](CO)[C@@H](c3ccc(-c4ccncc4)cc3)[C@H]2C1 | . | 1.0 | 17.4 | 67.1 | . | . | . | .
Cc1ccc(SCCCCSc2nc(C)cc(=O)[nH]2)cc1 | 0.9 | . | . | . | . | . | . | .
Cc1ccc(NC(=O)CSc2ncccn2)cc1Cl | -0.3 | . | . | . | . | . | . | .
CCN(CC(=O)Nc1cccc([N+](=O)[O-])c1)S(=O)(=O)c1ccc(C)cc1 | -0.3 | . | . | . | . | . | . | .
O=C(C[C@H]1C[C@H]2c3cc(NS(=O)(=O)c4ccc(F)cc4)ccc3O[C@H]2[C@H](CO)O1)NCc1ccccc1 | -0.1 | -4.1 | -44.2 | -31.1 | . | . | . | .
COc1ccc(-c2ccc([C@H]3[C@@H](C#N)N(C(=O)C4CC4)[C@H]3CO)cc2)cc1 | . | -1.8 | -44.0 | 105.0* | 83.2 | 35.5 | -8.9 | 20.1
C[C@@H]1CN([C@H](C)CO)S(=O)(=O)c2ccc(-c3ccncc3)cc2O[C@@H]1CN(C)C(=O)c1ccc2c(c1)OCO2 | 0.4 | -0.7 | -6.2 | 55.1 | . | . | . | .
COc1cccc(NC(=O)N(C)C[C@@H]2Oc3cc(/C=C/c4ccccc4)ccc3S(=O)(=O)N([C@H](C)CO)C[C@H]2C)c1 | 1.8 | -0.8 | -47.9 | . | . | . | . | .
C[C@@H]1CN([C@H](C)CO)S(=O)(=O)c2ccc(C#CCN(C)C)cc2O[C@@H]1CN(C)C(=O)CC1CC1 | -1.5 | 9.2 | 31.4 | 84.9 | . | . | . | .
CCn1ncc(CN(C)C(=O)c2cc(-c3cccnc3)nc3ccc(Cl)cc23)c1C | 1.1 | . | . | . | . | . | . | .
CC(C)NC(=O)Nc1ccc2c(c1)C(=O)N([C@H](C)CO)C[C@@H](C)[C@H](CN(C)C(=O)NC1CCCCC1)OCCCC[C@@H](C)O2 | . | -1.8 | -41.3 | 96.5* | 92.8 | 40.7 | 5.0 | 6.5
C[C@@H]1CCCCO[C@@H](CN(C)CC2CCCCC2)[C@@H](C)CN([C@@H](C)CO)C(=O)c2cc(NC(=O)Nc3ccc(C(F)(F)F)cc3)ccc2O1 | . | . | -52.6 | 99.4* | ? | 111.8* | 122.5* | 102.9*
CCCN(C)C[C@@H]1Oc2cc(C#Cc3ccccc3F)ccc2S(=O)(=O)N([C@@H](C)CO)C[C@@H]1C | -0.4 | -0.3 | -76.0 | ? | 111.8* | 88.6 | 23.3 | 105.7*
CCOc1ccc(-n2c(SCC(=O)c3ccccc3)nnc2-c2ccncc2)cc1 | -0.6 | . | . | . | . | . | . | .

Bioassay records from PubChem.
